pIC50: −log10 of the molar value. The source made the active and inactive calls. The rule behind the calls is not given here.
Experiments:
OVCAR-4 = assay: Antitumor activity against human OVCAR4 cells after 3 days by WST1 assay; format: functional, cell-based; conditions: for pIC50: OVCAR-4, 72 h
How it was run: (§1)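 Cell lines grown in Iscove's MDM with 5% FCS, 50 µM 2-mercaptoethanol, penicillin and streptomycin; suspension lines kept at 0.5-1.5 × 10^6 cells/mL, adherent lines subconfluent. Cells seeded in triplicate at 10^4 cells/100 µL. Compounds were dissolved in water and added immediately at 0 to 100 µM final. WST.1 read at 440 nm on day 3; IC50 taken from OD versus concentration plots.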

COLO 205 = assay: Antitumor activity against human COLO205 cells after 3 days by WST1 assay; format: functional, cell-based; conditions: for pIC50: COLO 205, 72 h; how it was run: as §1
MCF7 [1] = assay: Antitumor activity against human MCF7 cells up to 50 uM after 3 days by WST1 assay; format: functional, cell-based; how it was run: as §1
MDA-MB-468 = assay: Antitumor activity against human MDA468 cells up to 50 uM after 3 days by WST1 assay; format: functional, cell-based; how it was run: as §1
[2] = Cytotoxicity against human CCD-967 cells up to 50 uM after 3 days by WST1 assay; format: cell-based; conditions: ccd-967, 72 h
How it was run: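 Cells grown in Iscove's MDM with 5% FCS, 50 µM 2-mercaptoethanol and antibiotics, kept subconfluent if adherent. Seeded in triplicate at 10^4 cells/100 µL with compounds (in water) added at once, 0 to 100 µM final. WST.1 formazan read at 440 nm on day 3; IC50 from OD versus concentration.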

Hs-578T = assay: Antitumor activity against human Hs 578T cells up to 50 uM after 3 days by WST1 assay; format: functional, cell-based; how it was run: as §1
T47D = assay: Antitumor activity against human T47D cells up to 50 uM after 3 days by WST1 assay; format: functional, cell-based; how it was run: as §1
PC-3 = assay: Antitumor activity against human PC3 cells up to 50 uM after 3 days by WST1 assay; format: functional, cell-based; how it was run: as §1
SNB-19 = assay: Antitumor activity against human SNB19 cells up to 50 uM after 3 days by WST1 assay; format: functional, cell-based; how it was run: as §1
[3] = Antitumor activity against human MDA468 cells after 3 days by WST1 assay; format: functional, cell-based; conditions: MDA-MB-468, 72 h; how it was run: as §1
[4] = Antitumor activity against human OCI-AML1 cells after 3 days by WST1 assay; format: functional, cell-based; conditions: ML1, 72 h; how it was run: as §1
OCI-AML2 = assay: Antitumor activity against human OCI-AML2 cells after 3 days by WST1 assay; format: functional, cell-based; conditions: OCI-AML2, 72 h; how it was run: as §1
[5] = Antitumor activity against human OCI-LY7 cells after 3 days by WST1 assay; format: functional, cell-based; conditions: OCI-Ly7, 72 h; how it was run: as §1
[6] = Antitumor activity against human OCI-My 2 cells after 3 days by WST1 assay; format: functional, cell-based; conditions: 72 h; how it was run: as §1
[7] = Antitumor activity against human SKW3 cells after 3 days by WST1 assay; format: functional, cell-based; conditions: SKW3, 72 h; how it was run: as §1
MCF7 [8] = assay: Antitumor activity against human MCF7 cells after 3 days by WST1 assay; format: functional, cell-based; conditions: MCF7, 72 h; how it was run: as §1
[9] = Antitumor activity against human LOX cells after 3 days by WST1 assay; format: functional, cell-based; conditions: 72 h; how it was run: as §1

| pIC50 (OVCAR-4) | pIC50 (COLO 205) | pIC50 (OCI-AML2) | pIC50 (MCF7 [8]) | SMILES | Activity (MCF7 [1]) | Activity (MDA-MB-468) | Activity [2] | Activity (Hs-578T) | Activity (T47D) | Activity (PC-3) | Activity (SNB-19) | pIC50 [3] | pIC50 [4] | pIC50 [5] | pIC50 [6] | pIC50 [7] | pIC50 [9] | Activity (OVCAR-4) | Activity (COLO 205) |
| --- | --- | --- | --- | --- | --- | --- | --- | --- | --- | --- | --- | --- | --- | --- | --- | --- | --- | --- | --- |
| < 4.30 | < 4.30 | < 4.30 | < 4.30 | Nc1cc(=O)[nH]c(=O)n1[C@@H]1O[C@H](CO)[C@@H](O)[C@H]1O | inactive | inactive | Not Active | inactive | inactive | inactive | inactive | < 4.30 | < 4.30 | < 4.30 | < 4.30 | < 4.30 | < 4.30 |  |  |
| < 4.30 | < 4.30 | < 4.30 | < 4.30 | CNc1cc(=O)[nH]c(=O)n1[C@@H]1O[C@H](CO)[C@@H](O)[C@H]1O | inactive | inactive | Not Active | inactive | inactive | inactive | inactive | < 4.30 | < 4.30 | < 4.30 | < 4.30 | < 4.30 | < 4.30 |  |  |
|  |  | < 4.30 | < 4.30 | O=c1cc(NO)n([C@@H]2O[C@H](CO)[C@@H](O)[C@H]2O)c(=O)[nH]1 | inactive | inactive | Not Active | inactive | inactive | inactive | inactive | < 4.30 | < 4.30 | < 4.30 | < 4.30 | < 4.30 | < 4.30 | inactive | inactive |
| < 4.30 | < 4.30 | 4.93 | 5.36 | CC(=O)OC[C@H]1O[C@@H](n2c(I)cc(=O)[nH]c2=O)[C@H](O)[C@@H]1O |  | inactive | Not Active | inactive | inactive | inactive | inactive | < 4.30 | 4.82 | 4.44 | 5.89 | 5.80 | 5.96 |  |  |
| < 4.30 | < 4.30 | < 4.30 | < 4.30 | COC(=O)c1cc(=O)[nH]c(=O)n1[C@@H]1O[C@H](CO)[C@@H](O)[C@H]1O | inactive | inactive | Not Active | inactive | inactive | inactive | inactive | < 4.30 | < 4.30 | < 4.30 | 4.37 | < 4.30 | < 4.30 |  |  |
| < 4.30 | < 4.30 | < 4.30 | < 4.30 | O=c1cc(O)n([C@@H]2O[C@H](CO)[C@@H](O)[C@H]2O)c(=O)[nH]1 | inactive | inactive | Not Active | inactive | inactive | inactive | inactive | < 4.30 | < 4.30 | < 4.30 | < 4.30 | < 4.30 | < 4.30 |  |  |
| < 4.30 | < 4.30 | < 4.30 | < 4.30 | O=c1cc(I)n([C@@H]2O[C@H](CO)[C@@H](O)[C@H]2O)c(=O)[nH]1 | inactive | inactive | Not Active | inactive | inactive | inactive | inactive | < 4.30 | 4.82 | < 4.30 | 4.56 | 4.72 | < 4.30 |  |  |
| < 4.30 | < 4.30 | < 4.30 | < 4.30 | O=c1cc(O)n([C@@H]2O[C@H](COP(=O)(O)O)[C@@H](O)[C@H]2O)c(=O)[nH]1 | inactive | inactive | Not Active | inactive | inactive | inactive | inactive | < 4.30 | < 4.30 | < 4.30 | < 4.30 | < 4.30 | < 4.30 |  |  |
|  |  | < 4.30 | < 4.30 | O=Cc1cc(=O)[nH]c(=O)n1[C@@H]1O[C@H](CO)[C@@H](O)[C@H]1O | inactive | inactive | Not Active | inactive | inactive | inactive | inactive | < 4.30 | < 4.30 | < 4.30 | < 4.30 | < 4.30 | < 4.30 | inactive | inactive |

The next lines start with the molecule.

| SMILES | pIC50 (OVCAR-4) | pIC50 (COLO 205) | pIC50 (OCI-AML2) | pIC50 (MCF7 [8]) | Activity (MCF7 [1]) | Activity (MDA-MB-468) | Activity [2] | Activity (Hs-578T) | Activity (T47D) | Activity (PC-3) | Activity (SNB-19) | pIC50 [3] | pIC50 [4] | pIC50 [5] | pIC50 [6] | pIC50 [7] | pIC50 [9] | Activity (OVCAR-4) | Activity (COLO 205) |
| --- | --- | --- | --- | --- | --- | --- | --- | --- | --- | --- | --- | --- | --- | --- | --- | --- | --- | --- | --- |
| N#Cc1cc(=O)[nH]c(=O)n1[C@@H]1O[C@H](CO)[C@@H](O)[C@H]1O | < 4.30 | < 4.30 | < 4.30 | < 4.30 | inactive | inactive | Not Active | inactive | inactive | inactive | inactive | < 4.30 | < 4.30 | < 4.30 | < 4.30 | < 4.30 | < 4.30 |  |  |
| O=c1[nH]c(=O)n([C@@H]2O[C@H](CO)[C@@H](O)[C@H]2O)cc1F [5-FLUOROURIDINE] |  |  |  |  | inactive | inactive | Not Active | inactive | inactive | inactive | inactive |  |  |  |  |  |  |  |  |
| CN(C)c1cc(=O)[nH]c(=O)n1[C@@H]1O[C@H](CO)[C@@H](O)[C@H]1O | < 4.30 | < 4.30 | < 4.30 | < 4.30 | inactive | inactive | Not Active | inactive | inactive | inactive | inactive | < 4.30 | < 4.30 | < 4.30 | < 4.30 | < 4.30 | < 4.30 |  |  |
| O=c1[nH]c(=O)n([C@@H]2O[C@H](CO)[C@@H](O)[C@H]2O)c(I)c1Br | < 4.30 | < 4.30 | < 4.30 | < 4.30 | inactive | inactive | Not Active | inactive | inactive | inactive | inactive | < 4.30 | < 4.30 | < 4.30 | < 4.30 | < 4.30 | < 4.30 |  |  |
| [N-]=[N+]=Nc1cc(=O)[nH]c(=O)n1[C@@H]1O[C@H](CO)[C@@H](O)[C@H]1O | < 4.30 | < 4.30 | < 4.30 | < 4.30 | inactive | inactive | Not Active | inactive | inactive | inactive | inactive | < 4.30 | < 4.30 | < 4.30 | < 4.30 | < 4.30 | < 4.30 |  |  |
| CN(C)c1cc(=O)[nH]c(=O)[nH]1 | < 4.30 | < 4.30 | < 4.30 | < 4.30 | inactive | inactive | Not Active | inactive | inactive | inactive | inactive | < 4.30 | < 4.30 | < 4.30 | < 4.30 | < 4.30 | < 4.30 |  |  |
| CCc1c(F)c(=O)[nH]c(=O)n1[C@@H]1O[C@H](CO)[C@@H](O)[C@H]1O |  |  |  | 4.50 |  |  | Not Active | inactive | inactive | inactive | inactive | 5.28 | 5.68 | 5.72 | 5.85 | 5.92 | 5.35 |  |  |

Reference: ChEMBL document CHEMBL1152809, “Structure-activity relationships of orotidine-5'-monophosphate decarboxylase inhibitors as anticancer agents” (J Med Chem, 2009)
